Measurements as given in publication PMC4002122 (Chemical Research in Toxicology, 2014).

Assays:
Assay type in all cases: in vitro ADME
Conditions in all cases: 250 μM substrate, 5 μg protein, 60 min, 37 °C
UGT1A1 = molecular target: T1, UGT1A1 (Homo sapiens, UniProt P22309); experiment: Screening of recombinant UGT1A1 for glucuronidation activity
T1 sequence (P22309 26-533): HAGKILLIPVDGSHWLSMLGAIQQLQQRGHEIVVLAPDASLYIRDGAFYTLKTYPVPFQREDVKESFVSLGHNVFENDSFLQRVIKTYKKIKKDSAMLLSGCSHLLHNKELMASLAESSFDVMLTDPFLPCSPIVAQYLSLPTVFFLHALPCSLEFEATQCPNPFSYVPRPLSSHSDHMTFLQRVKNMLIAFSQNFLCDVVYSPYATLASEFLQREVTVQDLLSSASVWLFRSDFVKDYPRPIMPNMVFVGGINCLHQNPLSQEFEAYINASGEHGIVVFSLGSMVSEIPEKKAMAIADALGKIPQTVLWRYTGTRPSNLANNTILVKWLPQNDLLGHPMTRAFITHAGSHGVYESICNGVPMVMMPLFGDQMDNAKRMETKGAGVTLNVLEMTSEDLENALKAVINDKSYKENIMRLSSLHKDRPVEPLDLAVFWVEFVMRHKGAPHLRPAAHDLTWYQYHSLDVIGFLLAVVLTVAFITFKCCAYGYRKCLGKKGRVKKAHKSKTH
How it was run: (§1)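 UGT1A1, 1A3, 1A4 and 1A6–1A10 were His-tagged and expressed in baculovirus-infected Sf9 cells; UGT2B4, 2B7, 2B15 and 2B17 were commercial membranes run per supplier protocol. 5 μg membrane protein with 250 μM substrate, 2 mM UDP-GlcUA, Tris–HCl pH 7.4, MgCl2, saccharolactone, 2% DMSO; 37 °C, 60 min; no-substrate controls. Products measured by HPLC-UV/vis; β-glucuronidase hydrolysis separated O- from carboxyl glucuronides.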

UGT1A3 = molecular target: T2, UGT1A3 (Homo sapiens, UniProt P35503); experiment: Screening of recombinant UGT1A3 for glucuronidation activity
T2 sequence (P35503 29-534): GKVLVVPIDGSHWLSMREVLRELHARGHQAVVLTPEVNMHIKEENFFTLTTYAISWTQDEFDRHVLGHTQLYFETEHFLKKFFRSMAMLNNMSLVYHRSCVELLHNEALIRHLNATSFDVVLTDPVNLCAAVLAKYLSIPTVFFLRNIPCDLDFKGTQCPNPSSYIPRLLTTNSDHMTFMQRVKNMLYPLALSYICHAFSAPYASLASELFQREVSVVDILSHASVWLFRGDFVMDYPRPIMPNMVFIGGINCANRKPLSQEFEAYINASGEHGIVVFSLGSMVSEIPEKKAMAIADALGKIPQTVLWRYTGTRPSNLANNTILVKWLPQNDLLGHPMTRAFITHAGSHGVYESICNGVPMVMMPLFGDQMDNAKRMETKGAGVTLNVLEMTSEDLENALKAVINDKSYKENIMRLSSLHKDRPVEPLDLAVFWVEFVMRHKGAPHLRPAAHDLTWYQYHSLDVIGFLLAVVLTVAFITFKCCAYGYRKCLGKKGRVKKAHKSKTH
How it was run: as §1

UGT1A6 = molecular target: T3, UGT1A6 (Homo sapiens, UniProt P19224); experiment: Screening of recombinant UGT1A6 for glucuronidation activity
T3 sequence (P19224 27-532): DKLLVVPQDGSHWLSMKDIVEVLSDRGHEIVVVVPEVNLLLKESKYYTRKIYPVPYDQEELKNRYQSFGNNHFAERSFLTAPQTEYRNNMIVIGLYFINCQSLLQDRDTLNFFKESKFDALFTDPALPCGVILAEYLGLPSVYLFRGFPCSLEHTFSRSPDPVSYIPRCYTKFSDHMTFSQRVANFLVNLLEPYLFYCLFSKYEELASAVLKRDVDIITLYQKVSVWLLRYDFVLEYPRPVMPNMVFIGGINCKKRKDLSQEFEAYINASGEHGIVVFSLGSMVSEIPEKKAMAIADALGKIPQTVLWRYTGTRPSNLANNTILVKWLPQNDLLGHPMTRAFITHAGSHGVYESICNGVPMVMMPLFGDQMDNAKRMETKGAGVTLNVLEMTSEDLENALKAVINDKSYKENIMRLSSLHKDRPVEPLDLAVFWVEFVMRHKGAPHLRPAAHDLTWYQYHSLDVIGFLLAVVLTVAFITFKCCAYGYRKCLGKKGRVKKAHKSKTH
How it was run: as §1

UGT1A8 = molecular target: T4, UGT1A8 (Homo sapiens, UniProt Q9HAW9); experiment: Screening of recombinant UGT1A8 for glucuronidation activity
T4 sequence (Q9HAW9 26-530): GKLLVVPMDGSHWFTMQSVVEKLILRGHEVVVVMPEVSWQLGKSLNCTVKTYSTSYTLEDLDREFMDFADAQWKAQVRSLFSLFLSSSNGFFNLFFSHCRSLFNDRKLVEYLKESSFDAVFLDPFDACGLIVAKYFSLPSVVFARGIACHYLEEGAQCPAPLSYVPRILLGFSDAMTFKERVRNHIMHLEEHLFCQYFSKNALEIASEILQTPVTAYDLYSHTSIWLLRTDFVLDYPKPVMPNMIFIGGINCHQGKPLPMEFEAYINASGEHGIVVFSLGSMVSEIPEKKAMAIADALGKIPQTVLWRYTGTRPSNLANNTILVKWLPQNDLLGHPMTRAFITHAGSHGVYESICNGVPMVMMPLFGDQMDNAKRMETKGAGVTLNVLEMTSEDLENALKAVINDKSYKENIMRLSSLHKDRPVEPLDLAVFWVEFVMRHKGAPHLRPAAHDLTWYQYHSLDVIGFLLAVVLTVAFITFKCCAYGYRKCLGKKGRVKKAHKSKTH
How it was run: as §1

UGT1A9 = molecular target: T5, UGT1A9 (Homo sapiens, UniProt O60656); experiment: Screening of recombinant UGT1A9 for glucuronidation activity
T5 sequence (O60656 26-530): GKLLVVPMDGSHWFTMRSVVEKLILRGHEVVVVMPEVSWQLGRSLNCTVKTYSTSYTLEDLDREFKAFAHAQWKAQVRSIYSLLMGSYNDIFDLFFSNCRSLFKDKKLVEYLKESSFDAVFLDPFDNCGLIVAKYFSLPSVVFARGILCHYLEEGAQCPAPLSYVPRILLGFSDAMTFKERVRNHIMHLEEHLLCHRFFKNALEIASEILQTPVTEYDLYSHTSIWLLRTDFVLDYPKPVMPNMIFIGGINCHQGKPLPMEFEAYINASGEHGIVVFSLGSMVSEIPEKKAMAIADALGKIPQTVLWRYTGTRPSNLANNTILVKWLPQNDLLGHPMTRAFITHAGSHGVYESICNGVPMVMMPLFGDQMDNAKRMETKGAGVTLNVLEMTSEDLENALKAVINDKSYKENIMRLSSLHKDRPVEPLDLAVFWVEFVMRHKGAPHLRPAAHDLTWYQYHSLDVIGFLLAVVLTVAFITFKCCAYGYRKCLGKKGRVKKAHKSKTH
How it was run: as §1

Row | Compound | glucuronidation activity (glucuronide formed) (UGT1A1) | glucuronidation activity (glucuronide formed) (UGT1A3) | glucuronidation activity (glucuronide formed) (UGT1A6) | glucuronidation activity (glucuronide formed) (UGT1A8) | glucuronidation activity (glucuronide formed) (UGT1A9)
1 | COc1cc(/C=C/c2cc([N+](=O)[O-])c(O)c([N+](=O)[O-])c2)cc(OC)c1 [DNR-1, (E)-4-(3,5-dimethoxystyryl)-2,6-dinitrophenol] | No activity | No activity | No activity | No activity | No activity
2 | COc1ccc(/C=C(/C(=O)O)c2cc(OC)c(OC)c(OC)c2)cc1O [NI-12a, (E)-3-(3-hydroxy-4-methoxyphenyl)-2-(3,4,5-trimethoxyphenyl)acrylic acid] | only the carboxyl metabolite | both COO- and O-glucuronides | not active | only the hydroxyl metabolite | only the hydroxyl metabolite
3 | COc1ccc(C=Cc2cc(OC)cc(OC)c2/C=N/O)cc1 [NI-ST-05, (E)-2,4-dimethoxy-6-(4-methoxystyryl)benzaldehyde oxime] | catalyzed the formation of the C=N–O-glucuronide | inactive | inactive | inactive | catalyzed the formation of the C=N–O-glucuronide
